From the array DNA melting data of Ke et al. (doi:10.1101/2024.01.08.574731)

How the values were obtained:
[1] = melting temperature; fluorescence melt of hairpins on a sequencing array, two-state fit, raised by 9.35 °C to match UV melts; details: sodium 0.088 M
Procedure, shortened: (§1)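 Hairpins were imaged by Cy3 fluorescence on a sequenced MiSeq flow cell with annealed Cy3 and quencher oligos, in 50 mM Na-HEPES pH 8.0, 25 mM NaCl, in 2.5 °C steps up to 60 °C. Bootstrapped two-state fits of normalised signals gave melting temperature and folding enthalpy. Four replicates were combined by inverse variance, and fitted temperatures were raised by 9.35 °C to match UV melts.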

[2] = folding enthalpy; higher = less favourable; fluorescence melt of hairpins on a sequencing array, two-state fit; details: sodium 0.088 M
Procedure, shortened: as §1

| Sequence | Tm [1] | folding enthalpy [2] |
| --- | --- | --- |
| GATCGACCGATCGATC ((((((....)))))) | 51.6 °C | -25.4 kcal/mol |
| GATCGAGGAAACCCGATC (((((.(....).))))) | 47.8 °C | -33.1 kcal/mol |
| GATTGACCGAAAGGTATC (((..(((....)))))) | 28.5 °C | -11.6 kcal/mol |
| GCGGATGGAAACATCTGC ((.((((....)))).)) | 54.4 °C | -47.5 kcal/mol |
| GGTGACGAAAGTCAACC ((((((....))).))) | 56.1 °C | -19.6 kcal/mol |
| GCTCCGCGAAAGCCCAGC (((..((....))..))) | 23.2 °C | -5.26 kcal/mol |
| GTGGTCGGAAACGGCTAC ((.(.((....)).).)) | 44.5 °C | -25.8 kcal/mol |
| GGTGGGCGAAAGCCGACC (((.(((....))).))) | 61.9 °C | -19.6 kcal/mol |
| GATCTCTAGGGAGATC ((((((....)))))) | 53.1 °C | -39.7 kcal/mol |
| GTATCCGAAAGGAAATAC ((((((....)))..))) | 31 °C | -16.8 kcal/mol |
| GATCACTGGGTGATC ((((((...)))))) | 57.3 °C | -33.1 kcal/mol |
| GCGTTGCGAAAGCAGTGC ((..(((....)))..)) | 51.6 °C | -17.8 kcal/mol |
| GATTAAGGAAACTTGATC (((.(((....))).))) | 30.3 °C | -26.6 kcal/mol |
| GGTCTTGCGAAAGCAACC (((..(((....)))))) | 28.8 °C | -8.24 kcal/mol |
| GATCACCTCGGTGATC ((((((....)))))) | 65.4 °C | -37.5 kcal/mol |
| GTACCCGAAAGGGGGTAC ((((((....)))..))) | 49.6 °C | -18.1 kcal/mol |
| GAGTACGAAAGTAAGCTC ((((((....)))..))) | 29.3 °C | -14.9 kcal/mol |
| GGTGGTCGAAAGACAACC (((.(((....))).))) | 55.6 °C | -39.2 kcal/mol |
| GTTCCCCCGAAAGGGAAC (((..(((....)))))) | 51.6 °C | -34.7 kcal/mol |
| GGTTCAACGAAAGTTACC (((..(((....)))))) | 27.8 °C | -14.4 kcal/mol |
| GGAATTGGAAACAGTTCC ((((.((....)).)))) | 42.9 °C | -27.3 kcal/mol |
| GTTCGCGAAAGCGTGAAC ((((((....)))..))) | 40.5 °C | -13 kcal/mol |
| GAAACGGGAAACCGTCTC ((.((((....)))).)) | 32.9 °C | -13.5 kcal/mol |

| Sequence | Tm [1] | folding enthalpy [2] |
| --- | --- | --- |
| GTGCAAGGAAACTTGTAC ((.((((....)))).)) | 45 °C | -32.5 kcal/mol |
| TGCGTGAAAACGCA (((((....))))) | 66.2 °C | -18.1 kcal/mol |
| GGTGTCGGAAACGATACC (((.(((....))).))) | 54.4 °C | -52 kcal/mol |
| GCACCCGGAAACGGACGC ((..(((....)))..)) | 38.7 °C | -19.6 kcal/mol |
| GGTATGGGAAACCACACC (((.(((....))).))) | 38.6 °C | -27 kcal/mol |
| GTGGTAGGAAACTGCTAC ((.(.((....)).).)) | 32.1 °C | -17.7 kcal/mol |
| GACGCCGGAAACGGCGCC (.(((((....))))).) | 56.9 °C | -10.5 kcal/mol |
| GAGCACCGAAAGGTACTC (((.(((....))).))) | 50 °C | -36.7 kcal/mol |
| GACGCTGGAAACGGTGTC (((.(.(....).).))) | 42.1 °C | -28.9 kcal/mol |
| GGGTCTGGAAACAGACTC (.(((((....))))).) | 52 °C | -21.9 kcal/mol |
| GTCTGAGGAAACTCGGAC (((.(((....))).))) | 49.4 °C | -36.2 kcal/mol |
| GCGTGTTTACGC ((((....)))) | 55 °C | -30 kcal/mol |
| GCCCTTGGAAACAAGAGC ((.((((....)))).)) | 37.6 °C | -21.4 kcal/mol |
| GGTAGTCGAAAGACAACC (((.(((....))).))) | 51.3 °C | -25.2 kcal/mol |
| GGAGGCCGAAAGGCTCC (((.(((....)))))) | 57.2 °C | -21.1 kcal/mol |
| GTGGAGGGAAACCTTCAC (((.(((....))).))) | 47.3 °C | -31.9 kcal/mol |
| GGTAACGAAAGTTTAACC ((((((....)))..))) | 33.8 °C | -15.7 kcal/mol |
| GGACCAGGAAACCGGTCC (((((.(....).))))) | 54.6 °C | -35.3 kcal/mol |
| GATCTTACCTAAGATC ((((((....)))))) | 45 °C | -40.2 kcal/mol |
| GCCTGACGAAAGTCTGGC (((.(((....))).))) | 67.5 °C | -37.2 kcal/mol |
| GACCCCGAAAGGGTAGTC ((((((....)))..))) | 44.4 °C | -15 kcal/mol |
| GCTAGCCGAAAGGCAGC (((.(((....)))))) | 58.1 °C | -21.7 kcal/mol |
| GTACAACGAAAGTTTAC (((.(((....)))))) | 27.8 °C | -11.5 kcal/mol |

| Sequence | Tm [1] | folding enthalpy [2] |
| --- | --- | --- |
| GCGATGCGAAAGCAATGC ((..(((....)))..)) | 53.1 °C | -18.2 kcal/mol |
| GGCTACGGAAACGTAACC ((.((((....)))).)) | 42.1 °C | -26.2 kcal/mol |
| GTGGGGCCGAAAGGCCAC (((..(((....)))))) | 64.9 °C | -16.2 kcal/mol |
| CGGGCGGAAACGCCACCG ((((((....)))..))) | 42.4 °C | -9.3 kcal/mol |
| GCGTTGTAACGC ((((....)))) | 56.8 °C | -27.4 kcal/mol |
| GGAGGAGGAAACTCTTCC (((.(((....))).))) | 42.2 °C | -29.1 kcal/mol |
| GCAAGCGCGAAAGCGTGC (((..(((....)))))) | 47.5 °C | -12.5 kcal/mol |
| GTCTCCGAAAGGACGAC ((((((....))).))) | 46.7 °C | -27.5 kcal/mol |
| GATCCTCGGGAGGATC ((((((....)))))) | 56.1 °C | -37.7 kcal/mol |
| GAGCATGGAAACATGCTC (((((((....))))))) | 67.5 °C | -37.1 kcal/mol |
| GTATTCACGAAAGTGTAC (((..(((....)))))) | 25.8 °C | -9.14 kcal/mol |
| GCATCGCGAAAGCCAGGC ((.(.((....)).).)) | 37.2 °C | -10.4 kcal/mol |
| GAGCGTGCGAAAGCACTC (((..(((....)))))) | 26.9 °C | -5.83 kcal/mol |
| GTCGTTGGAAACAACGAC (((((((....))))))) | 67.6 °C | -41.6 kcal/mol |
| GTCTGGGAAACCAGAC ((((((....)))))) | 58.3 °C | -38.3 kcal/mol |
| GTCCCTCGAAAGAGCGAC (((.(((....))).))) | 40.1 °C | -26.8 kcal/mol |
| TAGACGAAAGTCTA (((((....))))) | 50.9 °C | -15.3 kcal/mol |
| GGAAACGAAAGTTCTTCC ((((((....)))..))) | 32.2 °C | -14.9 kcal/mol |
| GCAAGGGGAAACCCCTAC (.(.(((....))).).) | 28.7 °C | -12 kcal/mol |
| GGCTTTGGAAACAAGGTC (.(.(((....))).).) | 32.2 °C | -13.9 kcal/mol |
| GTTGACGAAAGTCGCAAC ((((((....)))..))) | 31 °C | -13.3 kcal/mol |
| GAGTATACGAAAGTACTC (((..(((....)))))) | 34 °C | -15.7 kcal/mol |
| GCACTTGGAAACAAATGC (((.(((....))).))) | 35.4 °C | -24.8 kcal/mol |
